ChEMBL document CHEMBL2331259, “Design, synthesis, biological evaluation and molecular modeling studies of 1-aryl-6-(3,4,5-trimethoxyphenyl)-3(Z)-hexen-1,5-diynes as a new class of potent antitumor agents” (Eur J Med Chem, 2013)
Calls of active or inactive are those of the source. No cut-off for these calls is given here.

How the values were obtained:
SAS = assay: Cytotoxicity against human SAS cells assessed as growth inhibition; type: functional, cell-based
PC-3 = assay: Cytotoxicity against human PC3 cells assessed as growth inhibition; type: functional, cell-based
AGS = assay: Cytotoxicity against human AGS cells assessed as growth inhibition; type: functional, cell-based
[1] = Cytotoxicity against human BT-483 cells assessed as growth inhibition; type: functional, cell-based
[2] = Cytotoxicity against human CE81T cells assessed as growth inhibition; type: functional, cell-based
SK-HEP1 = assay: Cytotoxicity against human SKHEP1 cells assessed as growth inhibition; type: functional, cell-based
HeLa = assay: Cytotoxicity against human HeLa cells assessed as growth inhibition; type: functional, cell-based
A549 = assay: Cytotoxicity against human A549 cells assessed as growth inhibition; type: functional, cell-based
[3] = biological target: T1, Tubulin alpha (Homo sapiens) (UniProt P0DPH7+P68366+Q71U36+P68363+Q9BQE3+Q6PEY2+A6NHL2+Q9NY65); assay: Binding affinity to Tubulin alpha/beta in human BT-483 cells assessed as microtubule depolymerization at 3.6 uM after 6 hrs by immunofluorescence analysis; type: cell-based
BT-483 [4] = assay: Induction of DNA damage in human BT-483 cells assessed as gamma H2AX phosphorylation at Ser139 at 1 uM after 24 hrs by Western blot analysis; type: functional, cell-based
Procedure, shortened: (§1)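 BT483 cells treated 24 h with vehicle (1% DMSO) or compound at various concentrations, PBS-washed and lysed. 50 μg protein run on 15% SDS-PAGE, transferred to PVDF, blocked overnight at 4 °C in 5% nonfat milk. Probed 2 h at room temperature with monoclonal anti-Caspase-3, anti-PARP, anti-phospho-γ-H2AX or anti-β-actin, then secondary IgG (1:5000). ECL detection. Irinotecan served as positive control.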

BT-483 [5] = assay: Induction of DNA damage in human BT-483 cells assessed as gamma H2AX phosphorylation at Ser139 at 1 to 10 uM after 24 hrs by Western blot analysis; type: functional, cell-based; procedure, shortened: as §1
[6] = Cell cycle arrest in human BT-483 cells assessed as accumulation of cells at subG1 phase at 0.2 uM after 24 hrs by flow cytometric analysis; type: functional, cell-based
Procedure, shortened: (§2)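 BT-483 cells exposed to DMSO or 0.2 μM compound for 12 and 24 h, harvested, PBS-rinsed, fixed in 80% ethanol and stored at -20 °C. DNA-fluorescence flow cytometry used for cell cycle distribution, including G2/M and sub-G1 fractions.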

BT-483 [7] = assay: Antitumor activity against human BT-483 cells xenografted in nude mouse assessed as decrease in tumor growth at 20 mg/kg/day, ip for 2 weeks measured every 3 days by caliper analysis; type: functional, organism-based
Procedure, shortened: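 Nude mice (male, 6–8 weeks, 20–25 g, SPF) inoculated s.c. in left flank with 1×10^6 BT483 cells in 50% matrigel. Treatment began at tumor volume ~20 mm³: i.p. daily for 2 weeks versus DMSO vehicle (n = 5 vehicle, n = 6 treated). Caliper measurement every 3 days from first dose; volume = width × length × height. Mean ± SEM.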

[8] = Cell cycle arrest in human BT-483 cells assessed as accumulation of cells at G2/M phase at 0.2 uM after 12 hrs by flow cytometric analysis; type: functional, cell-based; procedure, shortened: as §2
[9] = biological target: T1, Tubulin alpha (Homo sapiens); assay: Binding affinity to Tubulin alpha/beta in human BT-483 cells assessed as microtubule depolymerization at 1 uM after 6 hrs by immunofluorescence analysis; type: cell-based
Procedure, shortened: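 BT483 cells held at 4 °C for 4 h to depolymerize microtubules, then incubated at 37 °C for 6 h in medium with DMSO or 1 μM compound. Cells fixed, immunostained with anti-tubulin antibody to view microtubule distribution; nuclei counterstained with DAPI.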

BT-483 [10] = assay: Induction of apoptosis in human BT-483 cells assessed as PARP cleavage at 1 uM after 24 hrs by Western blot analysis; type: functional, cell-based; procedure, shortened: as §1
BT-483 [11] = assay: Induction of apoptosis in human BT-483 cells assessed as increase in caspase 3 activity at 1 uM after 24 hrs by Western blot analysis; type: functional, cell-based; procedure, shortened: as §1

| Activity [3] | Activity [9] | SMILES | IC50 (SAS) [µM] | IC50 (PC-3) [µM] | IC50 (AGS) [µM] | IC50 [1] [µM] | IC50 [2] [µM] | IC50 (SK-HEP1) [µM] | IC50 (HeLa) [µM] | IC50 (A549) [µM] | Activity (BT-483 [4]) | Activity (BT-483 [5]) | Activity [6] | Activity (BT-483 [7]) | Activity [8] | Activity (BT-483 [10]) | Activity (BT-483 [11]) |
| --- | --- | --- | --- | --- | --- | --- | --- | --- | --- | --- | --- | --- | --- | --- | --- | --- | --- |
| – | – | COc1ccccc1C#C/C=C\C#Cc1cc(OC)c(OC)c(OC)c1 | 9.88 | 0.62 | 0.78 | 1.23 | 6.95 | 0.34 | 0.57 | 0.52 | – | – | – | – | – | – | – |
| – | – | COc1ccc(C#C/C=C\C#Cc2cc(OC)c(OC)c(OC)c2)c([N+](=O)[O-])c1 | 0.65 | 3.79 | 2.78 | 4.53 | 6.32 | 4.28 | 2.26 | 5.95 | – | – | – | – | – | – | – |
| – | – | COc1ccc(C#C/C=C\C#Cc2cc(OC)c(OC)c(OC)c2)c(N)c1 | 12.3 | 11.7 | 5.75 | 9.56 | 30 | 5.23 | 5 | 6.42 | – | – | – | – | – | – | – |
| Active | – | Nc1ccccc1C#C/C=C\C#Cc1ccccc1C(F)(F)F | 5.83 | 8.26 | 8.24 | 8.56 | 2.91 | 6.68 | 5.49 | 6.57 | – | – | – | – | – | – | – |
| – | – | COc1cc2c(c(OC)c1OC)-c1ccc(OC)c(=O)cc1[C@@H](NC(C)=O)CC2 [COLCHICINE] | 3.5 | 0.06 | 0.05 | 1.45 | 1.78 | 0.78 | 0.66 | 0.07 | – | – | – | – | – | – | – |
| – | – | CCc1c2c(nc3ccc(OC(=O)N4CCC(N5CCCCC5)CC4)cc13)-c1cc3c(c(=O)n1C2)COC(=O)[C@]3(O)CC | – | – | – | – | – | – | – | – | Active | – | – | – | – | – | – |
| – | – | COc1cc(C#C/C=C\C#Cc2ccccc2[N+](=O)[O-])cc(OC)c1OC | 1.37 | 4.56 | 4.66 | 4.24 | 6.91 | 1.34 | 1.89 | 5.71 | – | – | – | – | – | – | – |
| – | – | COc1ccc(C#C/C=C\C#Cc2cc(OC)c(OC)c(OC)c2)c(OC)c1 | – | 22.9 | – | – | 17.4 | 14.4 | 12.8 | – | – | – | – | – | – | – | – |
| – | – | COc1cc(C#C/C=C\C#Cc2ccccc2C#N)cc(OC)c1OC | 10.6 | 8.68 | 4.56 | 10.5 | 6.39 | 1.2 | 1.07 | 0.79 | – | – | – | – | – | – | – |
| – | Active | COc1cc(C#C/C=C\C#Cc2ccccn2)cc(OC)c1OC | 1.16 | 0.51 | 0.13 | 0.86 | 6.87 | 0.43 | 0.39 | 3.99 | – | Active | Active | Active | Active | Active | Active |
| – | – | COc1cc(C#C/C=C\C#Cc2cc(C(F)(F)F)ccc2N)cc(OC)c1OC | 15.8 | – | – | 21.2 | 21 | 28.3 | 24.8 | 12.4 | – | – | – | – | – | – | – |
| – | – | COc1cc(C#C/C=C\C#Cc2ccccc2SC)cc(OC)c1OC | 12.8 | 17.4 | 9.53 | 15.2 | 13.9 | 13.3 | 15.9 | 11.7 | – | – | – | – | – | – | – |
| – | – | COc1cc(C#C/C=C\C#Cc2ccccc2N)cc(OC)c1OC | 4.53 | 0.73 | 0.98 | 1.98 | 8.98 | 0.2 | 0.64 | 0.57 | – | – | – | – | – | – | – |
